ChEMBL document CHEMBL1949592, “Synthesis and antiviral activity of 2'-deoxy-2'-fluoro-2'-C-methyl-7-deazapurine nucleosides, their phosphoramidate prodrugs and 5'-triphosphates” (Bioorg Med Chem Lett, 2011)
Active and inactive are the calls of the source. The calls are words filed in the database; no cut-off is given here.

How the values were obtained:
PBMC = test: Cytotoxicity against human PBMC after 6 days by trypan blue exclusion method; type: cell-based; conditions: 144 h
CCRF-CEM = test: Cytotoxicity against human CEM cells after 6 days by trypan blue exclusion method; type: cell-based; conditions: 144 h
Vero = test: Cytotoxicity against african green monkey Vero cells after 3 days by hemocytometer analysis; type: cell-based; conditions: Chlorocebus sabaeus, 72 h
[1] = system: Human immunodeficiency virus 1; test: Antiviral activity against HIV1 LAV1 infected in PHA-stimulated human PBMC assessed as reduction in RT activity after 6 days by micromethod-based beta scintillation counting; type: functional, organism-based; conditions: Human immunodeficiency virus 1, LAV1, 144 h
Hepatitis C virus = test: Antiviral activity against Hepatitis C virus infected in human HuH7 cells assessed as decrease in viral RNA level after 96 hrs by RT-PCR; type: functional, organism-based, Hepacivirus hominis; conditions: Huh-7, 96 h
Huh-7 = test: (§1) Cytotoxicity against human HuH7 cells assessed as reduction of 50% rRNA level after 96 hrs; type: cell-based; conditions: huh-7, 96 h
Method in brief: (§2)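 Huh-7 cells carrying the HCV replicon were exposed to compound for 96 h. Toxicity was read as a fall in cellular rRNA.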

Hepatitis B virus = test: Antiviral activity against wild type Hepatitis B virus infected in hepatocytes; type: functional, organism-based; conditions: Hepatocyte
HepG2 = test: Cytotoxicity against human HepG2 cells by neutral red dye uptake assay; type: cell-based
[2] = as §1; type: cell-based, Huh-7; conditions: HuH7 cells; method in brief: as §2

| Structure (SMILES) | IC50 (PBMC) [µM] | IC50 (CCRF-CEM) [µM] | IC50 (Vero) [µM] | EC50 [1] [µM] | EC90 [1] [µM] | EC50 (Hepatitis C virus) [µM] | CC50 (Huh-7) [µM] | EC90 (Hepatitis C virus) [µM] | Activity (Hepatitis B virus) | Activity (HepG2) | CC50 at 96 h [2] [µM] |
| --- | --- | --- | --- | --- | --- | --- | --- | --- | --- | --- | --- |
| C[C@@]1(F)[C@H](O)[C@@H](CO)O[C@@H]1n1cc(I)c2c(N)nc(N)nc21 | > 100 | > 100 | > 100 | > 100 | > 100 | > 10 | – | – | – | – | – |
| CNc1ncnc2c1c(F)cn2[C@H]1O[C@H](CO)[C@@H](O)[C@@]1(C)F | > 100 | > 100 | > 100 | > 100 | – | > 10 | – | – | – | – | – |
| C[C@@]1(O)[C@H](O)[C@@H](CO)O[C@H]1n1ccc(N)nc1=O | 47.4 | 54.4 | > 100 | 47.5 | 100 | 2.8 | > 10 | 9.6 | – | – | – |
| C[C@@]1(F)[C@H](O)[C@@H](CO)O[C@@H]1n1ccc2c(N)nc(N)nc21 | > 100 | > 100 | > 100 | > 100 | > 100 | > 10 | – | – | – | – | – |
| CCOC(=O)[C@H](C)NP(=O)(OC[C@H]1O[C@@H](n2cc(I)c3c(N)ncnc32)[C@](C)(F)[C@@H]1O)Oc1ccccc1 (stereo not given in full) | 17.4 | 13.5 | 17.8 | 58.1 | > 100 | > 10 | > 10 | > 10 | – | – | – |
| COc1ncnc2c1ccn2[C@H]1O[C@H](CO)[C@@H](O)[C@@]1(C)F | > 100 | > 100 | > 100 | ≥ 100 | ≥ 100 | > 10 | > 10 | – | – | – | – |
| C[C@@]1(F)[C@H](O)[C@@H](CO)O[C@@H]1n1cc(C#Cc2ccccc2)c2c(N)ncnc21 | 40.8 | 15.7 | 51.3 | 7.7 | 38 | > 10 | > 10 | > 10 | inactive | – | – |
| C[C@@]1(F)[C@H](O)[C@@H](CO)O[C@H]1n1cc(Cl)c2c(N)ncnc21 | 18.5 | > 100 | > 100 | 82.4 | – | < 10 | > 10 | > 10 | – | – | – |
| C[C@@]1(F)[C@H](O)[C@@H](CO)O[C@H]1n1cc(F)c2c(N)ncnc21 | > 100 | > 100 | > 100 | > 100 | > 100 | > 10 | – | > 10 | – | – | – |
| CCOC(=O)[C@H](C)NP(=O)(OC[C@H]1O[C@@H](n2cc(F)c3c(N)ncnc32)[C@](C)(F)[C@@H]1O)Oc1ccccc1 (stereo not given in full) | > 100 | > 100 | > 100 | 39.4 | 98.8 | > 10 | > 10 | > 10 | – | – | – |
| C[C@@]1(F)[C@H](O)[C@@H](CO)O[C@@H]1n1cc(I)c2c(N)ncnc21 | > 100 | 40.9 | 65.9 | > 100 | > 100 | 7 | – | 24.9 | Active | Toxic | > 33 |
| COC(=O)/C=C/c1cn([C@@H]2O[C@H](CO)[C@@H](O)[C@@]2(C)F)c2ncnc(N)c12 | > 100 | > 100 | > 100 | > 100 | > 100 | > 10 | – | > 10 | – | – | – |
| CCOC(=O)[C@H](C)NP(=O)(OC[C@H]1O[C@@H](n2cc(I)c3c(N)nc(N)nc32)[C@](C)(F)[C@@H]1O)Oc1ccccc1 (stereo not given in full) | 67.4 | > 100 | 65.1 | 26.7 | > 100 | > 10 | > 10 | > 10 | – | – | – |
| COc1ncnc2c1ccn2[C@@H]1O[C@H](CO)[C@@H](O)[C@@]1(C)F | > 100 | > 100 | > 100 | 24.8 | 85.6 | > 10 | – | > 10 | – | – | – |
| C#Cc1cn([C@@H]2O[C@H](CO)[C@@H](O)[C@@]2(C)F)c2nc(N)nc(N)c12 | > 100 | > 100 | > 100 | 84.4 | > 100 | > 10 | – | – | – | – | – |
| COC(=O)/C=C/c1cn([C@H]2O[C@H](CO)[C@@H](O)[C@@]2(C)F)c2ncnc(N)c12 | > 100 | > 100 | > 100 | 0.71 | 9.5 | > 10 | > 10 | – | inactive | – | – |
| C[C@@]1(F)[C@H](O)[C@@H](CO)O[C@H]1n1cc(C#Cc2ccccc2)c2c(N)ncnc21 | 41.1 | 11.6 | 45.7 | 10.7 | 31.1 | < 10 | < 10 | – | Active | Toxic | – |

| Structure (SMILES) | IC50 (PBMC) [µM] | IC50 (CCRF-CEM) [µM] | IC50 (Vero) [µM] | EC50 [1] [µM] | EC90 [1] [µM] | EC50 (Hepatitis C virus) [µM] | CC50 (Huh-7) [µM] | EC90 (Hepatitis C virus) [µM] | Activity (Hepatitis B virus) | Activity (HepG2) | CC50 at 96 h [2] [µM] |
| --- | --- | --- | --- | --- | --- | --- | --- | --- | --- | --- | --- |
| C=Cc1cn([C@@H]2O[C@H](CO)[C@@H](O)[C@@]2(C)F)c2ncnc(N)c12 | 4.8 | 3.5 | 10.1 | 14.7 | 44.8 | 1.8 | 4.5 | 7.6 | – | – | – |
| C#Cc1cn([C@H]2O[C@H](CO)[C@@H](O)[C@@]2(C)F)c2ncnc(N)c12 | > 100 | > 100 | > 100 | 95.2 | – | < 10 | > 10 | > 10 | – | – | – |
| C#Cc1cn([C@H]2O[C@H](CO)[C@@H](O)[C@@]2(C)F)c2nc(N)nc(N)c12 | 54 | 26.5 | 61.7 | 7.1 | 59.1 | > 10 | > 10 | > 10 | inactive | – | – |
| C[C@@]1(F)[C@H](O)[C@@H](CO)O[C@@H]1n1ccc2c(N)ncnc21 | > 100 | > 100 | > 100 | > 100 | – | > 10 | – | – | – | – | – |
| C[C@@]1(F)[C@H](O)[C@@H](CO)O[C@@H]1n1cc(Cl)c2c(N)ncnc21 | > 100 | 96 | > 100 | > 100 | > 100 | < 10 | – | – | – | – | – |
| C[C@@]1(F)[C@H](O)[C@@H](CO)O[C@H]1n1ccc2c(N)ncnc21 | > 100 | > 100 | > 100 | > 100 | > 100 | > 10 | > 10 | > 10 | – | – | – |
| C=Cc1cn([C@H]2O[C@H](CO)[C@@H](O)[C@@]2(C)F)c2ncnc(N)c12 | 21 | 16 | 14.6 | 35.5 | 65.2 | 5.6 | 8.3 | 18.4 | – | – | – |
| CCc1cn([C@@H]2O[C@H](CO)[C@@H](O)[C@@]2(C)F)c2ncnc(N)c12 | 20.7 | > 100 | > 100 | 19 | > 100 | < 10 | – | – | – | – | – |
| C[C@@]1(F)[C@H](O)[C@@H](CO)O[C@H]1n1cc(I)c2c(N)nc(N)nc21 | 72.9 | 85.4 | 62.8 | 99.5 | – | > 10 | > 10 | > 10 | – | – | – |
| C[C@@]1(F)[C@H](O)[C@@H](CO)O[C@@H]1n1cc(Br)c2c(N)ncnc21 | 89.1 | 76 | 71.1 | ≥ 100 | – | < 10 | > 10 | – | – | – | – |
| C[C@@]1(F)[C@H](O)[C@@H](CO)O[C@H]1n1cc(I)c2c(N)ncnc21 | 53.2 | 24 | 21.4 | 94 | > 100 | 1.1 | – | > 33 | – | – | 10.4 |
| C[C@@]1(F)[C@H](O)[C@@H](CO)O[C@@H]1n1cc(F)c2c(N)ncnc21 | > 100 | 8.1 | > 100 | > 100 | – | > 10 | > 10 | – | – | – | – |
| CCc1cn([C@H]2O[C@H](CO)[C@@H](O)[C@@]2(C)F)c2ncnc(N)c12 | > 100 | > 100 | > 100 | 95.5 | – | > 10 | > 10 | > 10 | – | – | – |
| CNc1ncnc2c1c(F)cn2[C@@H]1O[C@H](CO)[C@@H](O)[C@@]1(C)F | > 100 | > 100 | > 100 | > 100 | > 100 | > 10 | > 10 | > 10 | – | – | – |
| C[C@@]1(F)[C@H](O)[C@@H](CO)O[C@H]1n1cc(Br)c2c(N)ncnc21 | 74.2 | 50.5 | 53.1 | > 100 | > 100 | < 10 | < 10 | > 10 | – | – | – |
| Cc1cn([C@H]2C[C@H](N=[N+]=[N-])[C@@H](CO)O2)c(=O)[nH]c1=O [ZIDOVUDINE] | > 100 | – | – | 0.0033 | 0.028 | > 10 | > 10 | > 10 | – | – | – |
| C#Cc1cn([C@@H]2O[C@H](CO)[C@@H](O)[C@@]2(C)F)c2ncnc(N)c12 | 94.1 | > 100 | > 100 | 59.1 | > 100 | < 10 | – | – | – | – | – |
